Paper PMC5115981 (Cancer chemotherapy and pharmacology, 2016)
“And” between values parts separate entries of the source, which are not always exact repeats. Equal entries are not always repeated.

Assay: Single dose pharmacokinetics in mice
Type: in vivo, mouse
Outline: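 Fasted female heterozygous Foxn1nu/Foxn1+ mice, 3 per time point (5–1440 min), received a single dose by one of three routes: 4.0 mg/kg in 10% Solutol HS IV via tail vein; the same formulation by oral gavage; or 30 mg/kg PO in 1% CMC suspension. Vehicle controls were taken at 5 and 1440 min. Sampling: cardiac-puncture EDTA plasma, tissues including brain, and metabolic-cage urine. Analysis by LC-MS/MS with a deuterated internal standard. Group means underwent non-compartmental analysis; […].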

[1] = female, heterozygous Foxn1nu/Foxn1+, mouse, brain, iv, 4 mg/kg
[2] = female, heterozygous Foxn1nu/Foxn1+, mouse, brain, po, 4 mg/kg
[3] = female, heterozygous Foxn1nu/Foxn1+, mouse, brain, po, 30 mg/kg
[4] = female, heterozygous Foxn1nu/Foxn1+, mouse, kidney, iv, 4 mg/kg
[5] = female, heterozygous Foxn1nu/Foxn1+, mouse, kidney, po, 4 mg/kg
[6] = female, heterozygous Foxn1nu/Foxn1+, mouse, kidney, po, 30 mg/kg
[7] = female, heterozygous Foxn1nu/Foxn1+, mouse, liver, iv, 4 mg/kg
[8] = female, heterozygous Foxn1nu/Foxn1+, mouse, liver, po, 4 mg/kg
[9] = female, heterozygous Foxn1nu/Foxn1+, mouse, liver, po, 30 mg/kg
[10] = female, heterozygous Foxn1nu/Foxn1+, mouse, lung, iv, 4 mg/kg
[11] = female, heterozygous Foxn1nu/Foxn1+, mouse, lung, po, 4 mg/kg
[12] = female, heterozygous Foxn1nu/Foxn1+, mouse, lung, po, 30 mg/kg
[13] = female, heterozygous Foxn1nu/Foxn1+, mouse, muscle, iv, 4 mg/kg
[14] = female, heterozygous Foxn1nu/Foxn1+, mouse, muscle, po, 30 mg/kg
[15] = female, heterozygous Foxn1nu/Foxn1+, mouse, plasma, iv, 4 mg/kg
[16] = female, heterozygous Foxn1nu/Foxn1+, mouse, plasma, po, 4 mg/kg
[17] = female, heterozygous Foxn1nu/Foxn1+, mouse, plasma, po, 30 mg/kg
[18] = female, heterozygous Foxn1nu/Foxn1+, mouse, red blood cells (RBC), iv, 4 mg/kg
[19] = female, heterozygous Foxn1nu/Foxn1+, mouse, red blood cells, po, 4 mg/kg
[20] = female, heterozygous Foxn1nu/Foxn1+, mouse, skeletal muscle, po, 4 mg/kg

COc1ccc(C2=Nn3c(nnc3-c3cc(-c4ccc(Cl)cc4)n[nH]3)SC2C)cc1 (stereo not shown) [UPCDC-10205, 3-(3-(4-chlorophenyl)-1H-pyrazole-5-yl)-6-(4-methoxyphenyl)-7-methyl-7H-[1,2,4]triazolo[3,4-b][1,3,4]thiadiazine]
AUC(0-t) [1]: 1730 ng·h/mL
Tmax [1]: 15 min
Cmax (female, heterozygous Foxn1nu/Foxn1+, mouse, brain, iv, 4 mg/kg, mice, IV 4 mg/kg in 10% Solutol HS, brain): 1640 ng/mL
AUC(0-t) [2]: 30 ng·h/mL
Tmax [2]: 60 min
Cmax (female, heterozygous Foxn1nu/Foxn1+, mouse, brain, po, 4 mg/kg, mice, PO 4 mg/kg in 10% Solutol HS, brain): 15.4 ng/mL
AUC(0-t) [3]: 33.4 ng·h/mL
Tmax [3]: 5 min
Cmax (female, heterozygous Foxn1nu/Foxn1+, mouse, brain, po, 30 mg/kg, mice, PO 30 mg/kg suspension in 1% CMC, brain): 49 ng/mL
AUC(0-t) [4]: 3240 ng·h/mL
Tmax [4]: 5 min
Cmax (female, heterozygous Foxn1nu/Foxn1+, mouse, kidney, iv, 4 mg/kg, mice, IV 4 mg/kg in 10% Solutol HS, kidney): 4620 ng/mL
AUC(0-t) [5]: 428 ng·h/mL
Tmax [5]: 30 min
Cmax (female, heterozygous Foxn1nu/Foxn1+, mouse, kidney, po, 4 mg/kg, mice, PO 4 mg/kg in 10% Solutol HS, kidney): 308 ng/mL
AUC(0-t) [6]: 272 ng·h/mL
Tmax [6]: 5 min
Cmax (female, heterozygous Foxn1nu/Foxn1+, mouse, kidney, po, 30 mg/kg, mice, PO 30 mg/kg suspension in 1% CMC, kidney): 404 ng/mL
AUC(0-t) [7]: 1470 ng·h/mL
Tmax [7]: 30 min
Cmax (female, heterozygous Foxn1nu/Foxn1+, mouse, liver, iv, 4 mg/kg, mice, IV 4 mg/kg in 10% Solutol HS, liver): 2780 ng/mL
AUC(0-t) [8]: 300 ng·h/mL
Tmax [8]: 5 min
Cmax (female, heterozygous Foxn1nu/Foxn1+, mouse, liver, po, 4 mg/kg, mice, PO 4 mg/kg in 10% Solutol HS, liver): 220 ng/mL
AUC(0-t) [9]: 542 ng·h/mL
Tmax [9]: 5 min
Cmax (female, heterozygous Foxn1nu/Foxn1+, mouse, liver, po, 30 mg/kg, mice, PO 30 mg/kg suspension in 1% CMC, liver): 564 ng/mL
AUC(0-t) [10]: 2680 ng·h/mL
Tmax [10]: 5 min
Cmax (female, heterozygous Foxn1nu/Foxn1+, mouse, lung, iv, 4 mg/kg, mice, IV 4 mg/kg in 10% Solutol HS, lung): 4490 ng/mL
AUC(0-t) [11]: 630 ng·h/mL
Tmax [11]: 4.98 min
Cmax (female, heterozygous Foxn1nu/Foxn1+, mouse, lung, po, 4 mg/kg, mice, PO 4 mg/kg in 10% Solutol HS, lung): 414 ng/mL
AUC(0-t) [12]: 186 ng·h/mL
Tmax [12]: 5 min
Cmax (female, heterozygous Foxn1nu/Foxn1+, mouse, lung, po, 30 mg/kg, mice, PO 30 mg/kg suspension in 1% CMC, lung): 331 ng/mL
AUC(0-t) [13]: 1630 ng·h/mL
Tmax [13]: 15 min
Cmax (female, heterozygous Foxn1nu/Foxn1+, mouse, muscle, iv, 4 mg/kg, mice, IV 4 mg/kg in 10% Solutol HS, muscle): 1900 ng/mL
Cmax (female, heterozygous Foxn1nu/Foxn1+, mouse, muscle, po, 4 mg/kg, mice, PO 4 mg/kg in 10% Solutol HS, muscle): 51.2 ng/mL
AUC(0-t) [14]: 140 ng·h/mL
Tmax [14]: 5 min
Cmax (female, heterozygous Foxn1nu/Foxn1+, mouse, muscle, po, 30 mg/kg, mice, PO 30 mg/kg suspension in 1% CMC, muscle): 189 ng/mL
AUC(0-inf) [15]: 1020 ng·h/mL
AUC(0-t) [15]: 1020 ng·h/mL
Tmax [15]: 5 min
half-life [15]: 36 min
Cmax (female, heterozygous Foxn1nu/Foxn1+, mouse, plasma, iv, 4 mg/kg, mice, IV 4 mg/kg in 10% Solutol HS, plasma): 1710 ng/mL
Vd (female, heterozygous Foxn1nu/Foxn1+, mouse, plasma, iv, 4 mg/kg, Vd, mice, IV 4 mg/kg, plasma): 3.4 L/kg
Vd (female, heterozygous Foxn1nu/Foxn1+, mouse, plasma, iv, 4 mg/kg, Vss, mice, IV 4 mg/kg, plasma): 2 L/kg
clearance (female, heterozygous Foxn1nu/Foxn1+, mouse, plasma, iv, 4 mg/kg, clearance, mice, IV 4 mg/kg, plasma): 65.2 mL/min/kg
bioavailability (female, heterozygous Foxn1nu/Foxn1+, mouse, plasma, oral, 30 mg/kg): 0.3%
AUC(0-t) [16]: 52.1 ng·h/mL
Tmax [16]: 30 min
half-life [16]: 48 min
Cmax (female, heterozygous Foxn1nu/Foxn1+, mouse, plasma, po, 4 mg/kg, mice, PO 4 mg/kg in 10% Solutol HS, plasma): 35 ng/mL
AUC(0-t) [17]: 25.7 ng·h/mL
Tmax [17]: 60 min
half-life [17]: 204 min
Cmax (female, heterozygous Foxn1nu/Foxn1+, mouse, plasma, po, 30 mg/kg, mice, PO 30 mg/kg suspension in 1% CMC, plasma): 6.7 ng/mL
AUC(0-t) [18]: 556 ng·h/mL
Tmax [18]: 5 min
Cmax (female, heterozygous Foxn1nu/Foxn1+, mouse, red blood cells (RBC), iv, 4 mg/kg, mice, IV 4 mg/kg in 10% Solutol HS, RBC): 980 ng/mL
Cmax (female, heterozygous Foxn1nu/Foxn1+, mouse, red blood cells (RBC), po, 4 mg/kg, mice, PO 4 mg/kg in 10% Solutol HS, RBC): 16 ng/mL
AUC(0-t) [19]: 23.5 ng·h/mL
Tmax [19]: 30 min
AUC(0-t) [20]: 91.4 ng·h/mL
Tmax [20]: 60 min
level in pooled urine as % of the total amount administered (mice, IV 4 mg/kg, 0-6 h collection): 0.0011%
level in pooled urine as % of the total amount administered (mice, IV 4 mg/kg, 6-24 h collection): 0.0010%
clearance (mice, IV 4 mg/kg, plasma, 4 mg/kg): 65 mL/min/kg
peak plasma concentration after IV dosing (mice, IV 4 mg/kg, 4 mg/kg): 1.7 µg/mL and 4.0 µM
plasma level by the 6 h time point (mice, IV 4 mg/kg, LLQ 1 ng/mL): below the lower limit of quantitation
%F (oral bioavailability, using AUC0-t) (mice, PO 4 mg/kg in 10% Solutol HS vs IV 4 mg/kg, plasma, 4 mg/kg): 5.1%
level in pooled urine as % of the total dose (mice, PO 4 mg/kg, 0-6 h): 0.0077%
urine concentration (mice, PO 4 mg/kg, 6-24 h): below the LLQ
time of Cmax after administration (mice, PO 4 mg/kg, plasma): 0.5 h
plasma concentrations after the 2 h time point (mice, PO 4 mg/kg, LLQ 1 ng/mL): below the LLQ
time of Cmax after administration (mice, PO 30 mg/kg in 1% CMC suspension, plasma): 1.0 h
urine concentration (mice, PO 30 mg/kg in 1% CMC, all urine samples): below the LLQ
amount excreted in urine (mice, renal excretion): < 0.1 % of dose
tissue distribution (mice, tissue levels compared with plasma): extensive tissue distribution
